# Assay results from ChEMBL document CHEMBL3525972, “Characterization of aldehyde oxidase enzyme activity in cryopreserved human hepatocytes” (Drug Metab Dispos, 2012).
# What was measured:
# Aldehyde oxidase [1] = target: T1, Aldehyde oxidase (Homo sapiens, UniProt Q06278); test: Retention time in cryopreserved human hepatocytes assessed as aldehyde oxidase-mediated metabolite formation treated with 10 uM of carbazeran by LC-MS extracted ion chromatogram analysis; assay type: ADME, cell-based, Hepatocyte
# T1 sequence (Q06278 whole entry): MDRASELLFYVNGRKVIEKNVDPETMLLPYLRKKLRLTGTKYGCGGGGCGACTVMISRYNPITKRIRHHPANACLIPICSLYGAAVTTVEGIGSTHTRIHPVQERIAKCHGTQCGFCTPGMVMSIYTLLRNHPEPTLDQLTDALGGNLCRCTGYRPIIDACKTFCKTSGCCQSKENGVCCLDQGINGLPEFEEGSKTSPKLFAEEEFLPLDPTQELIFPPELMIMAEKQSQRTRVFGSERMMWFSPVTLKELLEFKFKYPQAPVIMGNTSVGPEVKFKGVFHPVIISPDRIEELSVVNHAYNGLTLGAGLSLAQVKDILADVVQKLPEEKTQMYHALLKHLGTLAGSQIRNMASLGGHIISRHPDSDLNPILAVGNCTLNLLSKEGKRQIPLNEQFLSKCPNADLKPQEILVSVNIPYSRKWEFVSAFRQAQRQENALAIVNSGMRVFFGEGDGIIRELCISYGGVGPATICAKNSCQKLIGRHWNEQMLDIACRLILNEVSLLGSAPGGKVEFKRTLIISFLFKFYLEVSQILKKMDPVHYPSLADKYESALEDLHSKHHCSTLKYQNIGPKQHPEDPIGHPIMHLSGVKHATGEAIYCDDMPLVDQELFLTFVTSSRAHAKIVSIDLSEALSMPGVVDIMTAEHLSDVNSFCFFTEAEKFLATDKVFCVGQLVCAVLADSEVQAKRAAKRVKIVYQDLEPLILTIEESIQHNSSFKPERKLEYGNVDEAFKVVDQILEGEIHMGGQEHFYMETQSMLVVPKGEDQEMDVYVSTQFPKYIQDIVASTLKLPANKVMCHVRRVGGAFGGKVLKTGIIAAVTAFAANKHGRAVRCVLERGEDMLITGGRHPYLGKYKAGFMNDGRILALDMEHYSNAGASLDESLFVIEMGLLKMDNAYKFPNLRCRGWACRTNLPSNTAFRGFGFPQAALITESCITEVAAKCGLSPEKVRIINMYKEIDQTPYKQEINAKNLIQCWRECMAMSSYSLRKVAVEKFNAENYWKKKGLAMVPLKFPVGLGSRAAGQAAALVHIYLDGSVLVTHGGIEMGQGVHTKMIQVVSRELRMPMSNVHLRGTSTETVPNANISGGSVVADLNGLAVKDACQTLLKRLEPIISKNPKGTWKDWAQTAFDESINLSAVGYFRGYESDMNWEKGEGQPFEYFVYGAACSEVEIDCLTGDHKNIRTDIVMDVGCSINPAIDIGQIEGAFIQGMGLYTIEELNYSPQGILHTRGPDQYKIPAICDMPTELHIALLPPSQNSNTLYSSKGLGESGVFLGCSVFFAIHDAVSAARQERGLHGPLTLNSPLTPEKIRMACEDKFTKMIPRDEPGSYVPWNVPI
# Summary of the method: (§1)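 Cryopreserved human hepatocytes (lot OOO) were thawed for ~2 min at 37°C, diluted 1/50 in warm recovery medium or WME, spun at 100 x g for 6 min, and resuspended in WME at a final 2.0 x 10^6 cells/mL. They were incubated with 10 µM substrate for 120 min at 37°C. Reactions were stopped with two volumes of cold acetonitrile, then spun, dried under N2 and reconstituted. Read-out was positive-ESI Orbitrap LC-MS extracted ion chromatograms.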
# Aldehyde oxidase [2] = target: T1, Aldehyde oxidase; test: Retention time in cryopreserved human hepatocytes assessed as aldehyde oxidase-mediated metabolite formation treated with 10 uM of O6-benzylguanine by LC-MS extracted ion chromatogram analysis; assay type: ADME, cell-based, Hepatocyte; summary of the method: as §1
# Aldehyde oxidase [3] = target: T1, Aldehyde oxidase; test: Drug level in cryopreserved human hepatocytes assessed as aldehyde oxidase-mediated metabolite formation treated with 10 uM of BIBU1476 by LC-MS extracted ion chromatogram analysis; assay type: ADME, cell-based, Hepatocyte
# Aldehyde oxidase [4] = target: T1, Aldehyde oxidase; test: Drug level in cryopreserved human hepatocytes assessed as aldehyde oxidase-mediated metabolite formation treated with 10 uM of BIBX1382 by LC-MS extracted ion chromatogram analysis; assay type: ADME, cell-based, Hepatocyte; summary of the method: as §1
# Aldehyde oxidase [5] = target: T1, Aldehyde oxidase; test: Drug metabolism in cryopreserved human hepatocytes assessed as aldehyde oxidase-mediated parent compound retention time at 10 uM by LC-MS extracted ion chromatogram analysis; assay type: ADME, cell-based, Hepatocyte
# Summary of the method: as §1, with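 “cells/mL.” for “cells/mL. They were incubated with 10 µM substrate for 120 min at 37°C.”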
# Aldehyde oxidase [6] = target: T1, Aldehyde oxidase; test: Drug metabolism in cryopreserved human hepatocytes assessed as aldehyde oxidase-mediated 8-(3-chloro-4-fluorophenylamino)-2-imino-6-oxo-2,3,5,6-tetrahydropyrimido[5,4-d]pyrimidin-3-ium formation at 10 uM by LC-MS extracted ion chromatogram analysis; assay type: ADME, cell-based, Hepatocyte; summary of the method: as §1
# Aldehyde oxidase [7] = target: T1, Aldehyde oxidase; test: Drug metabolism in cryopreserved human hepatocytes assessed as aldehyde oxidase-mediated N-(but-1-en-2-yl)-8-(3-chloro-4-fluorophenylamino)-6-oxo-6,7-dihydropyrimido[5,4-d]pyrimidin-2-aminium formation at 10 uM by LC-MS extracted ion chromatogram analysis; assay type: ADME, cell-based, Hepatocyte; summary of the method: as §1
# Aldehyde oxidase [8] = target: T1, Aldehyde oxidase; test: Drug metabolism in cryopreserved human hepatocytes assessed as aldehyde oxidase-mediated 3-(8-(3-chloro-4-fluorophenylamino)-6-oxo-6,7-dihydropyrimido[5,4-d]pyrimidin-2-ylamino)pent-4-en-1-ylium formation at 10 uM by LC-MS extracted ion chromatogram analysis; assay type: ADME, cell-based, Hepatocyte; summary of the method: as §1
# Aldehyde oxidase [9] = target: T1, Aldehyde oxidase; test: Retention time in cryopreserved human hepatocytes assessed as aldehyde oxidase-mediated metabolite formation treated with 10 uM of zaleplon by LC-MS extracted ion chromatogram analysis; assay type: ADME, cell-based, Hepatocyte
# Summary of the method: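 Cryopreserved human hepatocytes (Lot OOO), thawed at 37°C, spun at 100 x g, resuspended in Williams' Medium E, then incubated at 2.0 x 10^6 cells/mL with 10 µM substrate for 120 min at 37°C. Quenched with two volumes of cold acetonitrile, centrifuged, supernatant dried under N2 and reconstituted in 85:15 water/acetonitrile (0.1% formic acid). Analysed by high-resolution ESI-positive Orbitrap LC-MS using extracted ion chromatograms.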
# Aldehyde oxidase [10] = target: T1, Aldehyde oxidase; test: Retention time in cryopreserved human hepatocytes assessed as aldehyde oxidase-mediated metabolite formation treated with 10 uM of XK-469 by LC-MS extracted ion chromatogram analysis; assay type: ADME, cell-based, Hepatocyte; summary of the method: as §1
# Aldehyde oxidase [11] = target: T1, Aldehyde oxidase; test: Drug metabolism in cryopreserved human hepatocytes assessed as aldehyde oxidase-mediated metabolite formation at 10 uM by LC-MS extracted ion chromatogram analysis in presence of hydralazine
# clinical = conditions: human, in vivo
# [12] = Oral bioavailability in human; assay type: ADME, organism-based; conditions: in vivo
# Aldehyde oxidase [13] = target: T1, Aldehyde oxidase; test: Drug metabolism in cryopreserved human hepatocytes assessed as aldehyde oxidase-mediated N-(but-1-en-2-yl)-8-(3-chloro-4-fluorophenylamino)pyrimido[5,4-d]pyrimidin-2-aminium formation at 10 uM by LC-MS extracted ion chromatogram analysis; assay type: ADME, cell-based, Hepatocyte; summary of the method: as §1
# Aldehyde oxidase [14] = target: T1, Aldehyde oxidase; test: Drug metabolism in cryopreserved human hepatocytes assessed as aldehyde oxidase-mediated 3-(8-(3-chloro-4-fluorophenylamino)pyrimido[5,4-d]pyrimidin-2-ylamino)pent-4-en-1-ylium formation at 10 uM by LC-MS extracted ion chromatogram analysis; assay type: ADME, cell-based, Hepatocyte; summary of the method: as §1
# Aldehyde oxidase [15] = target: T1, Aldehyde oxidase; test: Drug metabolism in cryopreserved human hepatocytes assessed as aldehyde oxidase-mediated 8-(3-chloro-4-fluorophenylamino)-2-imino-2,3-dihydropyrimido[5,4-d]pyrimidin-3-ium formation at 10 uM by LC-MS extracted ion chromatogram analysis; assay type: ADME, cell-based, Hepatocyte; summary of the method: as §1
structure (smiles),measurement,setting,value
CCNC(=O)OC1CCN(c2n[nH]c(=O)c3cc(OC)c(OC)cc23)CC1,Retention_time,Aldehyde oxidase [1],13.9 min
Nc1nc(OCc2ccccc2)c2[nH]c(O)nc2n1,Retention_time,Aldehyde oxidase [2],12.5 min
N=c1nc2c(Nc3ccc(F)c(Cl)c3)nc(=O)[nH]c2c[nH]1,Drug metabolism,Aldehyde oxidase [3],metabolite_detected
C=C(CC)Nc1ncc2nc(=O)[nH]c(Nc3ccc(F)c(Cl)c3)c2n1,Drug metabolism,Aldehyde oxidase [3],metabolite_detected
Nc1ncc2ncnc(Nc3ccc(F)c(Cl)c3)c2n1,Drug metabolism,Aldehyde oxidase [4],metabolite_detected
CN1CCC(Nc2ncc3nc(=O)[nH]c(Nc4ccc(F)c(Cl)c4)c3n2)CC1,Retention time,Aldehyde oxidase [5],10.7 min
same,Drug metabolism,Aldehyde oxidase [6],metabolite_detected
same,Drug metabolism,Aldehyde oxidase [7],metabolite_detected
same,Drug metabolism,Aldehyde oxidase [8],metabolite_detected
C=C(CC)Nc1ncc2ncnc(Nc3ccc(F)c(Cl)c3)c2n1,Drug metabolism,Aldehyde oxidase [4],metabolite_detected
CCN(C(C)=O)c1cccc(-c2cc(=O)[nH]c3c(C#N)cnn23)c1,Retention_time,Aldehyde oxidase [9],12.7 min
C[C@@H](Oc1ccc(OC2N=c3cc(Cl)ccc3=NC2=O)cc1)C(=O)O (some centres undefined),Retention_time,Aldehyde oxidase [10],15.7 min
C=CC(CC)Nc1ncc2nc(=O)[nH]c(Nc3ccc(F)c(Cl)c3)c2n1 (centres undefined),Drug metabolism,Aldehyde oxidase [3],metabolite_detected
C=CC(CC)Nc1ncc2ncnc(Nc3ccc(F)c(Cl)c3)c2n1 (centres undefined),Drug metabolism,Aldehyde oxidase [4],metabolite_detected
Nc1nc(OCc2ccccc2)c2[nH]cnc2n1 [6-O-BENZYLGUANINE],Drug metabolism,Aldehyde oxidase [11],metabolite_not_detected
same,Retention_time,Aldehyde oxidase [5],10.5 min
same,clearance,clinical,15.6 mL/min/kg
CCNC(=O)OC1CCN(c2nncc3cc(OC)c(OC)cc23)CC1 [CARBAZERAN],bioavailability,[12],< 5%
CN1CCC(Nc2ncc3ncnc(Nc4ccc(F)c(Cl)c4)c3n2)CC1 [FALNIDAMOL],Drug metabolism,Aldehyde oxidase [11],metabolite_not_detected
same,bioavailability,[12],2%
same,Retention time,Aldehyde oxidase [5],12.5 min
same,Drug metabolism,Aldehyde oxidase [13],metabolite_detected
same,Drug metabolism,Aldehyde oxidase [14],metabolite_detected
same,Drug metabolism,Aldehyde oxidase [15],metabolite_detected
same,clearance,clinical,25 mL/min/kg
C[C@@H](Oc1ccc(Oc2cnc3ccc(Cl)cc3n2)cc1)C(=O)O [R(+)XK469],Retention_time,Aldehyde oxidase [5],17.4 min
same,clearance,clinical,< 1 mL/min/kg
CCN(C(C)=O)c1cccc(-c2ccnc3c(C#N)cnn23)c1 [ZALEPLON],Retention_time,Aldehyde oxidase [5],14.5 min
same,clearance,clinical,15.7 mL/min/kg
